Data set [1] deals with T1, Peroxisome proliferator-activated receptor alpha (Homo sapiens, UniProt Q07869).
T1 sequence (Q07869 whole entry): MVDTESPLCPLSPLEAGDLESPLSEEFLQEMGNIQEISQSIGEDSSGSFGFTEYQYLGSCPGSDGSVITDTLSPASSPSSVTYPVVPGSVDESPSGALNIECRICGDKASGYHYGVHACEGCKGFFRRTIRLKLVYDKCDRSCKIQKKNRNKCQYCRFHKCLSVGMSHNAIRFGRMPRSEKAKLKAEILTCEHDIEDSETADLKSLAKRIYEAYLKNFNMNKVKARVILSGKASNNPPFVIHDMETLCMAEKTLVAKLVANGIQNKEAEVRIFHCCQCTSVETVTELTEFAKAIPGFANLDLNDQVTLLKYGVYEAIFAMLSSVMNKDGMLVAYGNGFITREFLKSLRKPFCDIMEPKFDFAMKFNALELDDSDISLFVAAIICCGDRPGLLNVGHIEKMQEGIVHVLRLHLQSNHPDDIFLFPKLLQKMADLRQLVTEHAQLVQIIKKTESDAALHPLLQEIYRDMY
The data set is described as follows: Compound was tested in vitro for inhibiting the 50% binding of Peroxisome proliferator activated receptor alpha. It is filed as functional.

Data set [2] has as its target T2, Peroxisome proliferator-activated receptor gamma (Homo sapiens, UniProt P37231).
T2 sequence (P37231 whole entry): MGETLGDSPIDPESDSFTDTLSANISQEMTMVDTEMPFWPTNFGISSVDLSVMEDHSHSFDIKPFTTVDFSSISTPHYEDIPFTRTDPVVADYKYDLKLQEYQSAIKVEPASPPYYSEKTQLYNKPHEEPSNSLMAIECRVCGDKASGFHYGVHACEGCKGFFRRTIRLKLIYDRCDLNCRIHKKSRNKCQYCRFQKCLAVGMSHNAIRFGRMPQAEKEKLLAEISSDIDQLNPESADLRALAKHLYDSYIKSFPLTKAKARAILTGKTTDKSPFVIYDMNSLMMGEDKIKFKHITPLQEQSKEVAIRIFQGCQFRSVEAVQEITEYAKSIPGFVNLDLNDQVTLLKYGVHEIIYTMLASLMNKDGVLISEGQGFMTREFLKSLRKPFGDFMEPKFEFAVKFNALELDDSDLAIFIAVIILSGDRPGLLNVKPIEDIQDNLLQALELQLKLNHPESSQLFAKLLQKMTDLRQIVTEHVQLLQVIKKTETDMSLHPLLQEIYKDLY
The data set is described as follows: Compound was tested functionally in vitro for inducing 50% of the maximum alkaline phosphate activity (Transactivation) against Peroxisome proliferator activated receptor gamma. It is filed as functional.

Data set [3] has as its target T2, Peroxisome proliferator-activated receptor gamma. The data set is described as follows: Inhibition by 50% of in vitro binding to Peroxisome proliferator activated receptor gamma.
For data set [4] the target is unchanged. The data set is described as follows: Compound was tested in vitro for inhibiting the 50% binding of Peroxisome proliferator activated receptor gamma; IA = Inactive. In a few lines: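 Competitive radioligand binding to PPARγ with [3H]BRL 49653 as the radioligand. […] It is converted to an apparent Ki by Ki = IC50/(1 + [L]/Kd), and results are given as pKi.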

Data set [5] deals with Peroxisome proliferator-activated receptor gamma (Homo sapiens) (UniProt P37231). Kind of data set: Compound was tested in vitro for inhibiting the 50% binding of Peroxisome proliferator activated receptor gamma; IA = Inactive.
Data set [6] has as its target T2, Peroxisome proliferator-activated receptor gamma. The data set is described as follows: Tested functionally in vitro for inducing 50% of the maximum alkaline phosphate activity (Transactivation) against Peroxisome proliferator activated receptor gamma. It is filed as functional.
Data set [7] deals with T1, Peroxisome proliferator-activated receptor alpha. Kind of data set: In vitro transactivation of Peroxisome proliferator activated receptor alpha. Type of data set: functional.
For data set [8] the target is unchanged. The data set is described as follows: Tested in vitro for inhibiting the 50% binding of Peroxisome proliferator activated receptor alpha.
A short description of data set [9]: Solubility determined by equilibrating an excess of solid material in 500 microL of pH 7.4 phosphate buffer. Type of data set: physicochemical. As to conditions: read-out: S. Put shortly: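 Samples are filtered (0.22 µm) and diluted in water/acetonitrile 60:40. The dissolved concentration is measured by reversed-phase HPLC on a phenyl column with 0.05% TFA water/acetonitrile (60:40), 1 mL/min, and UV detection at each compound's maximum. Results are in mg/mL.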

Data set [10] has as its target T3, Peroxisome proliferator-activated receptor alpha (Homo sapiens) (UniProt Q07869).
T3 sequence (whole entry): T1 sequence (Q07869 whole entry)
Kind of data set: Compound was tested in vitro for inhibiting the 50% binding of Peroxisome proliferator activated receptor alpha; IA = 'inactive'.

SMILES strings stand for the structures. ≈ marks a conversion by molar mass, not a printed value. Calls of active or inactive are those of the source. The rule behind the calls is not given here. Some results are limits rather than exact numbers.

As to `O=C(c1ccccc1)c1ccccc1N[C@@H](Cc1ccc(OCCOc2ccc(SCl)cc2)cc1)C(=O)O`, the Ki in [1] is 1410 nM. Also, the EC50 in data set [2] is 191 nM.

`COC(COc1ccc(C[C@H](Nc2ccccc2C(=O)c2ccccc2)C(=O)O)cc1)c1ccccc1` (stereo not given in full): the inhibition constant (Ki) in data set [3] was 794 nM.

As to `O=C(c1ccccc1)c1ccccc1N[C@@H](Cc1ccc(OC2CCN2C(c2ccccc2)c2ccccc2)cc1)C(=O)O` (stereo not given in full), in data set [3], the Ki is 1620 nM.

Regarding `O=C(c1ccccc1)c1ccccc1N[C@@H](Cc1ccc(OCC2COCCOCCOCCO2)cc1)C(=O)O` (stereo not given in full), the Ki in data set [4] is 1170 nM.

As to `Cc1cc(C(C)C)ccc1CCOc1ccc(C[C@H](Nc2ccccc2C(=O)c2ccccc2)C(=O)O)cc1`, the “Log Ki” value in [5] is “inactive”.

As to `Cc1sc(N2CCN(S(C)(=O)=O)CC2)nc1CCOc1ccc(C[C@H](Nc2ccccc2C(=O)c2ccccc2)C(=O)O)cc1`, the Ki in data set [3] was 2.63 nM; in data set [8], 2510 nM. Further, the concentration for a half-maximal effect (EC50) is 23.4 nM in data set [6] and > 10000 nM in [7].

As for `Cc1cc(-c2ccccc2)nn1CCOc1ccc(C[C@H](Nc2ccccc2C(=O)c2ccccc2)C(=O)O)cc1`, the concentration for a half-maximal effect (EC50) in data set [7] was 661 nM. The inhibition constant Ki in data set [8] is 174 nM. Moreover, in [9], the solubility thermodynamic was 4 µg/mL (≈ 7.33 µM).

Take `O=C(c1ccccc1)c1ccccc1N[C@@H](Cc1ccc(OCCOc2ccc(Br)cc2)cc1)C(=O)O`: the “Log Ki” value in data set [10] was “inactive”.

On to `COc1ccccc1C(=O)N1CCC[C@H]1COc1ccc(C[C@H](Nc2ccccc2C(=O)c2ccccc2)C(=O)O)cc1`, for which, in data set [3], the affinity, expressed as Ki, was 955 nM.

In general, Ki refers to the dissociation constant of the complex between target and ligand, obtained from inhibition or displacement. Higher therefore signals a looser hold on the target. One may read the EC50 as the midpoint of the concentration-response curve.

The values are drawn from ChEMBL document CHEMBL1131423, “N-(2-Benzoylphenyl)-L-tyrosine PPARgamma agonists. 2. Structure-activity relationship and optimization of the phenyl alkyl ether moiety” (J Med Chem, 1998).
